The source made the active and inactive calls. The rule behind the calls is not given here.
Experiments:
[1] = target: T1, Glutamate receptor ionotropic, NMDA 2B (Rattus norvegicus, UniProt Q00960); test: Ability to displace of racemic […] of [3H]CP-101606 binding to N-methyl-D-aspartate glutamate receptor 2B in rat forebrain membranes.; assay type: cell membranes, Membrane
[2] = Compound was evaluated for blockade of CSD as rats protected/ rats tested after a iv dose of 0.6 mg/kg followed by an infusion of 0.6 mg/kgh; 2/3; assay type: functional, organism-based
Rattus norvegicus [3] = test: Compound was evaluated for blockade of CSD in rats; rat protected /tested(mg/kg iv bolus+mg/kgh iv infusion) = 0/2 (0.2+0.2); assay type: functional, organism-based
[4] = Compound was evaluated for blockade of CSD as rats protected/ rats tested after a iv dose of 2 mg/kg followed by an infusion of 2 mg/kgh; 2/2; assay type: functional, organism-based
[5] = Compound was evaluated for blockade of CSD as rats protected/ rats tested after a iv dose of 0.2 mg/kg followed by an infusion of 0.2 mg/kg/h; 0/2; assay type: functional, organism-based
Rattus norvegicus [6] = test: Compound was evaluated for blockade of CSD in rats; rat protected /tested(mg/kg iv bolus+mg/kgh iv infusion) = 2/3 (0.6+0.6); assay type: functional, organism-based
Rattus norvegicus [7] = species: Rattus norvegicus; test: Compound was tested for neuroprotection against NMDA-Induced toxicity in cultured rat hippocampal neurons.; assay type: functional
[8] = Displacement of racemic [3H]CP-101606 from rat forebrain membrane N-methyl-D-aspartate glutamate receptor 2B
Rattus norvegicus [9] = test: Compound was evaluated in vivo for blockade of haloperidol induced catalepsy in rat when administered subcutaneously; assay type: functional; conditions: sc
In short: (§1)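 Rats given haloperidol were scored for catalepsy as remaining perched on an elevated bar. Test drug was given peripherally beforehand. ED50 in mg/kg ± SEM.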

Rattus norvegicus [10] = species: Rattus norvegicus; test: Compound was tested for neuroprotection against NMDA-Induced toxicity in cultured hippocampal neurons.; assay type: functional
In short: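 Neuron loss was induced by NMDA or glutamate in primary rat hippocampal neuron cultures, and inhibition of that loss was measured.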

Mus musculus [11] = test: Compound was evaluated in vivo for blockade of NMDA-stimulated fos induction in mouse; assay type: functional
[12] = target: T1, Glutamate receptor ionotropic, NMDA 2B; test: Compound was evaluated for its blocking effect against N-methyl-D-aspartate glutamate receptor 2B; parameters: species or system xenopus oocytes
Mus musculus [13] = test: Compound was evaluated in vivo for blockade of NMDA-stimulated fos induction in mouse when administered intravenously.; assay type: functional; conditions: iv
Rattus norvegicus [14] = test: Compound was evaluated in vivo for blockade of haloperidol induced catalepsy in rat when administered perorally; assay type: functional; conditions: po; in short: as §1
Rattus norvegicus [15] = test: Compound was evaluated in vivo for blockade of haloperidol induced catalepsy in rat when administered perorally.; assay type: functional; conditions: po; in short: as §1

T1 sequence (Q00960 whole entry, the tested form may be a part): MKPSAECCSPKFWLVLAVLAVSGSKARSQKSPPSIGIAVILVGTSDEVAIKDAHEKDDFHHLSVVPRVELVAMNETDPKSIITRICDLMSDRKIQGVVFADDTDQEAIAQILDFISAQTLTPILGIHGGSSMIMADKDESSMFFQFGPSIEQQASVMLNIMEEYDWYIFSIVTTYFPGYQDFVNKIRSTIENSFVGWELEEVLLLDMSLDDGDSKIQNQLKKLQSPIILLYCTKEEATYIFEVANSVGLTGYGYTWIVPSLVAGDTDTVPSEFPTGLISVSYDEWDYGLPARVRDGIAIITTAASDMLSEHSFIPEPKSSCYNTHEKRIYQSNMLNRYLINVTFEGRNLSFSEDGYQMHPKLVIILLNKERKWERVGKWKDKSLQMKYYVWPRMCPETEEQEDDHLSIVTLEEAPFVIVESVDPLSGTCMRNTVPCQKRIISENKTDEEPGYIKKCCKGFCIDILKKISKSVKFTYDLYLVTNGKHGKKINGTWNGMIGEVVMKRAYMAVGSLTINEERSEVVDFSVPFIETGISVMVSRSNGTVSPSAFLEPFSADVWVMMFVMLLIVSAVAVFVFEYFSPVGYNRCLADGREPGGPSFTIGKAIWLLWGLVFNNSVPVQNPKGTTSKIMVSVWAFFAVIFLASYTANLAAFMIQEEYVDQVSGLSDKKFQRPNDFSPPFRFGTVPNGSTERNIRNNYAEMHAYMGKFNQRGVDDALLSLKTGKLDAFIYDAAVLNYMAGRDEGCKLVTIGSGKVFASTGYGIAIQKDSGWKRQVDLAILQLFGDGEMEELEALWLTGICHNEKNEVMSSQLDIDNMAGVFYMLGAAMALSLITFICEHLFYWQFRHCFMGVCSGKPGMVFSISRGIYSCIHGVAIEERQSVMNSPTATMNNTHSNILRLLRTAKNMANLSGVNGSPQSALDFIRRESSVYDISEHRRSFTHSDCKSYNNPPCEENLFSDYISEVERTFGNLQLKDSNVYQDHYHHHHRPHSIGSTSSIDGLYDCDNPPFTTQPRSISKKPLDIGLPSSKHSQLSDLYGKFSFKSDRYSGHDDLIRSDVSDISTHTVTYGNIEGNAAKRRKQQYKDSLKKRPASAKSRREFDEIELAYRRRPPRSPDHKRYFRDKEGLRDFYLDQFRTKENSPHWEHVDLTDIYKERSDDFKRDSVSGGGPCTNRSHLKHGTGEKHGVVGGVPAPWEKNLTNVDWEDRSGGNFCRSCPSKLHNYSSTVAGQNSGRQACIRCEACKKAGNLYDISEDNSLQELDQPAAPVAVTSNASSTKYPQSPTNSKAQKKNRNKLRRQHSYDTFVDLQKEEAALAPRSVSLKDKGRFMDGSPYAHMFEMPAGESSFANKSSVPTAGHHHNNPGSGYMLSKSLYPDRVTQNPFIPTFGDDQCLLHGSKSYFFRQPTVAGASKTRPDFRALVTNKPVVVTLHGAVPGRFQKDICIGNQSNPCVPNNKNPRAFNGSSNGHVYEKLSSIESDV

SMILES | IC50 (Rattus norvegicus [7]; Rattus norvegicus) [nM] | IC50 [8] [nM] | other results
Oc1ccc2c(c1)OC[C@@H](N1CCC(O)(c3ccc(F)cc3)CC1)C2 | – | – | IC50 [1]: 300 nM
Oc1ccc2c(c1)OC[C@@H](N1CCC(O)(c3ccc(F)cc3)CC1)[C@H]2O (stereo in doubt; 12a) [listing 1 of 2 here] | – | – | Ratio [2]: Partially active; Blockade effect (Rattus norvegicus [3]): inactive; Ratio [4]: Active; Ratio [5]: inactive; Blockade effect (Rattus norvegicus [6]): Partially active
Oc1ccc2c(c1)OC[C@@H](N1CCC(O)(Cc3ccccc3)CC1)[C@H]2O | 533 | – | –
Oc1ccc2c(c1)OC[C@@H](N1CCC(O)(c3ccccc3)CC1)[C@H]2O (stereo in doubt; 5a) | – | 31 | IC50 (Rattus norvegicus [7]): 9 nM
Oc1ccc2c(c1)OC[C@@H](N1CCC(O)(c3ccc(F)cc3)CC1)[C@H]2O (stereo in doubt; 10a) | 5 | 28 | –
Oc1ccc2c(c1)OC[C@@H](N1CCC(O)(CCc3ccccc3)CC1)[C@H]2O | 20 | – | –
Oc1ccc2c(c1)OC1C[C@]1(N1CCC(O)(c3ccc(F)cc3)CC1)[C@H]2O (stereo not given in full) | 1000 | – | –
CO[C@H]1c2ccc(O)cc2OC[C@H]1N1CCC(O)(c2ccc(F)cc2)CC1 | – | > 300 | –
Oc1ccc2c(c1)OC[C@@H](N1CCC(O)(c3ccccc3)CC1)[C@H]2O (stereo in doubt; 3a) | – | 54 | IC50 (Rattus norvegicus [7]): 129 nM
Oc1cc2c(cc1F)[C@H](O)[C@H](N1CCC(O)(c3ccc(F)cc3)CC1)CO2 | 23 | 17 | –
Oc1ccc2c(c1)OC[C@H](N1CCC(O)(c3ccccc3)CC1)[C@@H]2O | 108 | 107 | –
C[C@@H]([C@@H](O)c1ccc(O)cc1)N1CCC(O)(c2ccccc2)CC1 [TRAXOPRODIL] | – | 27 | ED50 (Rattus norvegicus [9]): 0.4 mg/kg; IC50 (Rattus norvegicus [10]): 11 nM; ED50 (Mus musculus [11]): 1 mg/kg
Oc1ccc2c(c1)OC[C@@H](N1CCC(O)(c3ccc(C(F)(F)F)cc3)CC1)[C@H]2O | – | 20 | –
Oc1ccc2c(c1)OC[C@@H](N1CCC(O)(c3ccc(F)cc3)CC1)[C@H]2O (stereo in doubt; 12a) [listing 2 of 2 here] | – | 18 | ED50 (Rattus norvegicus [9]): 0.3 mg/kg; IC50 [12]: 206 nM; ED50 (Mus musculus [13]): 4 mg/kg; IC50 (Rattus norvegicus [7]): 4 nM; ED50 (Rattus norvegicus [14]): 1.2 mg/kg
COc1ccc2c(c1)OC[C@@H](N1CCC(O)(c3ccc(F)cc3)CC1)[C@H]2O | – | > 300 | –
Oc1ccc2c(c1)OC[C@@H](N1CCC(O)(c3ccccc3)CC1)[C@@H]2O | 383 | – | –
Oc1ccc2c(c1)OC[C@@H](N1CCC(Cc3ccccc3)CC1)[C@H]2O | 160 | 130 | –
Oc1ccc2c(c1)OC[C@H](N1CCC(O)(c3ccc(F)cc3)CC1)[C@@H]2O | 11 | 35 | ED50 (Rattus norvegicus [9]): 1.1 mg/kg; ED50 (Rattus norvegicus [15]): 6.8 mg/kg
Oc1ccc2c(c1)OC[C@@H](N1CCC(c3ccccc3)CC1)[C@H]2O | 25 | – | –
